Source: PubChem
An excerpt weighted towards active compounds, which were near 1.9% of everything screened.
bCat nuc transl: modulators of beta-catenin nuclear translocation; HeLa beta-catenin nuclear translocation, immunofluorescence imaging; nuclear translocation activity, % at 5 µM; hit rate 0.3% among 190,000; AID 1665;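 active = nuclear translocation activity above 50% at 5 µM, with a well cell count of 50 or more; inconclusive = wells under 50 cells across six images, flagged as toxic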;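 also: per-cell ratio of nuclear to cytoplasmic median beta-catenin stain intensity; plate controls were DMSO negative control for no effect and GSK-3 inhibitor IX positive control for full effect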
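Test system: HeLa cells, endogenous beta-catenin; Compound: single 5 µM dose plus 0.02–20 µM confirmation series; Times: compound exposure 24 h at 37°C; Signal: fluorescence imaging of beta-catenin antibody stain plus DAPI; Read-out: % activation, nuclear-to-cytoplasmic median beta-catenin signal ratio per cell.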
MT stabilize HCS: microtubule stabilization, imaging screen; HeLa tubulin immunostaining HCS, 24 h; share of cells brighter than vehicle mean+2SD; % tubulin-high responders, % at 10 µM; hit rate 0.83% among 200,000; AID 2205;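 active = plate Z-score above 3 for both tubulin-high and condensed-nucleus cell shares, with cell loss under 80%, at 10 µM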;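 also: anti alpha tubulin signal scored within the nucleus-defined area of each cell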
Autophagy mod: autophagy modulation, high-content screen; MEF GFP-LC3 puncta imaging; test concentration mostly 10 µM; calls only at 10 µM (by protocol); hit rate 0.98% among 190,000; AID 463193;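 active = percentage of spot-positive cells more than 3 SD above its plate mean, without a fluorescence outlier flag or 80% toxicity; inconclusive = no clear call, values can overlap the other calls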;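 also: spot-positive cell cutoff set from DMSO-treated cells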
HSV replic up: increases HSV replication in cells; HSV replication augmentation in cells, fold increase; maximum fold increase; hit rate 0.005% among 220,000; in the data active = maximum fold increase above about 1.5; inconclusive = no clear call, values can overlap the other calls; tested in PC3 cells
Insulin prom up: MIN6 insulin promoter up-regulation; MIN6 insulin promoter-GFP reporter, high-content imaging; hits give high values; z-score at 5 µM; hit rate 0.3% among 190,000; AID 1625;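 active = z-score above 3 at 5 µM with at least 500 cells counted in the well; inconclusive = wells under 500 cells, flagged as cytotoxic or low count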
Furin inhibitor: inhibitors of human furin | P09958 | purified furin, fluorogenic substrate cleavage | inhibition, % at 20 µM or 30 µM | hit rate 0.061% among 220,000; in the data active = inhibition above about 25%
Target sequence (P09958 108-714 limits assumed): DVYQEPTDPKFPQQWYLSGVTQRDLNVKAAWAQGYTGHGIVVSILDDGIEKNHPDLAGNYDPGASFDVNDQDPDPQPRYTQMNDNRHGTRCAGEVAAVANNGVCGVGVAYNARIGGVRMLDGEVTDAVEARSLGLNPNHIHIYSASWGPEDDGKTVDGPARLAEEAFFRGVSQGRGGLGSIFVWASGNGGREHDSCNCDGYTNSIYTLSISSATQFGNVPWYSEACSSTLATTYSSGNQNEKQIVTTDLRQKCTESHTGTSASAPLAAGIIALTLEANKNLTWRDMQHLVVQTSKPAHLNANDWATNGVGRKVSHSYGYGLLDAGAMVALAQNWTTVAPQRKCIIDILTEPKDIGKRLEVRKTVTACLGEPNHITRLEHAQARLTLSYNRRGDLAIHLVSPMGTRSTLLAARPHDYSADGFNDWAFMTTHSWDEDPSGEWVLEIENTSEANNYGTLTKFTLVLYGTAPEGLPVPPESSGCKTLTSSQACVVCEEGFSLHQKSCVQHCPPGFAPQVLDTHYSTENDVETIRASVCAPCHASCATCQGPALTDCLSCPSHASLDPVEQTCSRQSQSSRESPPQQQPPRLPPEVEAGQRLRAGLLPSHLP
* marks the source's active call; other numbers are inactive results; i = inactive; ? = inconclusive; / = no result given; + = active, no number.

SMILES	bCat nuc transl	MT stabilize HCS	Autophagy mod	HSV replic up	Insulin prom up	Furin inhibitor
O=C(COC(=O)c1ccccc1C(=O)c1ccc(Cl)cc1)NCC1CCCO1 (centres undefined)	-1.0	4.2	i	i	0.14	-19.4
N#Cc1ccc(-c2ccco2)nc1SCC(=O)c1ccc(Cl)cc1	-3.1	4.3	+	?	/	-0.9
O=C(C1CCN(Cc2ccccc2)CC1)N1CCN(C/C=C/c2ccccc2)CC1	-1.3	2.3	+	i	-0.07	-22.1
Cc1ccc(N/C(N)=N/c2nc(CSc3nnc(C)s3)cc(=O)[nH]2)c(C)c1	19.6	12.5*	i	i	0.69	-26.4
Cc1ccc(C2SCC(=O)N2Cc2cn3ccsc3n2)o1 (centres undefined)	-0.8	1.1	+	i	0.08	-23.7
CC1(C)CC(=O)C(C=Nc2cccnc2)=C(O)C1	-2.7	6.6	i	i	1.3	40.9*
COc1ccc(-c2cn3cc(C(F)(F)F)cc(Cl)c3n2)cc1	5.9	16.1*	i	i	-0.38	-30.0
Cc1cc(/C=C2/C(=O)N(C)C(=S)N2C)ccc1N1CCCC1	1.7	1.5	+	?	/	-20.2
CCc1nnc(NC(=O)CSc2nnc3c(C)cc4c(C)ccc(C)c4n23)s1	63.1*	20.4*	i	i	0.15	-15.5
CN(C)c1ccc2c(c1)OC(N)=C(C#N)C2c1cccc(F)c1 (centres undefined)	98.8*	7.7	i	/	-0.14	-13.6
CCOC(=O)c1cnn(-c2cc(C)nc3c(-c4ccccc4)cnn23)c1N	-3.9	4.8	i	i	3.62*	-1.5
CSc1ccc(C2C(C#N)=C(N)Oc3c2ccc(=O)c2c(C)oc(C)c32)cc1 (centres undefined)	-2.2	5.1	i	?	1.49	-14.3
CC(=O)Nc1ccc(S(=O)(=O)NCCc2ccccn2)cc1	0.0	3.2	i	i	-0.14	-22.7
CCOC(=O)c1[nH]c(C)c(C(=O)c2ccc(C)cc2)c1C	/	44.0*	i	i	-0.76	-9.4
COc1ccc(NS(=O)(=O)c2ccc(O)c(NC(=O)c3cc4c(C)nn(-c5ccc(F)cc5)c4s3)c2)cc1	-0.2	1.6	i	/	-0.57	-23.5
CCCN1C(=O)/C(=C/c2ccc(OCC(=O)OCC)cc2)NC1=S	-0.9	3.2	i	i	/	-30.9
CC(=O)Nc1nnc(-c2c(-c3ccccc3Cl)noc2C)o1	-1.8	/	/	i	0.27	-14.1
COc1ccccc1/C=C(/CC(=O)NCc1ccc2c(c1)OCO2)c1nc2ccccc2s1	/	2.3	i	i	0.32	0.1
O=C(CCCn1c(SCc2cccc([N+](=O)[O-])c2)nc2ccccc2c1=O)NCC1CCCO1 (centres undefined)	/	5.8	i	i	-1	-9.4
Cc1c(C(=O)NCc2ccccn2)sc2nc(-c3ccc(F)cc3)cn12	/	3.3	i	i	-0.64	-18.2
Cc1ccc(CN(CC(=O)NC2CCCC2)C(=O)CSc2nnc(COc3ccccc3)o2)cc1	-1.9	3.4	i	i	0.23	25.0*
COc1ccc(S(=O)(=O)Nc2ccccc2C)cc1	-6.7	34.8	i	i	/	-6.5
CSC(=O)NC(=O)NC(=O)c1ccc([N+](=O)[O-])cc1	-0.3	/	/	i	-0.24	-14.3
CCOC(=O)c1cc2occc2n1Cc1c(F)cccc1Cl	3.3	0.9	i	i	-0.42	-22.0
COC(=O)NC(=S)N1CCOCC1	0.8	4.7	i	/	-0.41	-29.5
SMILES	bCat nuc transl	MT stabilize HCS	Autophagy mod	HSV replic up	Insulin prom up	Furin inhibitor
CCOC(=O)c1nc(C)nc(Sc2n[nH]c(-c3ccc(C(C)(C)C)cc3)n2)c1C	-3.1	/	/	i	0.5	-5.7
Cc1ccc2nc3sc(-c4nnc(-c5ccccc5[N+](=O)[O-])o4)c(N)c3cc2c1	0.5	2.1	+	/	0.34	-2.4
COc1ccc(-c2c(C)n([O-])c3c([n+]2=O)CCCCC3)cc1OC	-3.9	5.7	i	i	0.81	-30.3
C/[N+]([O-])=C\C1C(=O)CCCC1=O	-2.1	4.2	i	i	-0.17	-23.6
CCOC(=O)N1CCN(c2ncnc3c2[nH]c2ccc(OC)cc23)CC1	8.9	4.5	i	i	-0.23	1.9
CCOC(=O)c1c2ccc(OCC(=O)N/N=C/c3ccc(C)cc3)cc2n2ccccc12	4.1	10.2	+	/	0.5	-10.8
O=C(Nc1ccc(Cl)cn1)c1ccc([N+](=O)[O-])o1	4.9	8.3*	i	i	-3.08	-4.8
CCCC1=C(C(=O)OCC)C(/C=C/c2ccccc2)n2ncnc2N1 (centres undefined)	/	45.0*	i	i	-1	-26.7
CC1(C)Cc2nc3sc4c(SCC(=O)O)ncnc4c3cc2CO1	0.2	/	/	i	0.33	-12.2
Cc1ccc(NCCCCO)cc1C	2.4	2.3	i	i	-0.47	-16.2
O=C(c1cccc(S(=O)(=O)N2CCOCC2)c1)N1CCCCCC1	2.0	3.5	+	i	0.09	-14.5
CC1(C)Cc2c(sc3c2c(N)nc(=S)n3Cc2ccc(Br)cc2)CO1	-1.5	/	/	i	-0.14	-24.8
O=C(COc1ccc(S(=O)(=O)N2CCCC2)cc1)NCC1CCCO1 (centres undefined)	1.8	3.6	i	i	0.02	-6.8
CCCCN(CCCC)Cc1ccc(C(=O)NNC(=O)Nc2ccccc2)o1	0.3	1.4	+	i	-1.44	-20.8
CCN(CC)CCCNC(=O)c1sc2nc(-c3ccc(F)cc3)cn2c1C	/	3.3	+	i	0.67	-18.1
CCOc1ccc2nc(SCC(=O)Nc3ccc(S(=O)(=O)N4CCCC4)cc3)c(C)cc2c1	-0.7	/	/	i	-0.19	-16.2
Cc1cc(NC(=O)CSc2nnc3c(C)cc4c(C)ccc(C)c4n23)no1	94.1*	57.0*	i	i	0.14	-16.6
O=S(=O)(Nc1ccc(Cl)cc1)c1ccc(N2CCOCC2)c(NC(=S)NCCN2CCOCC2)c1	2.8	1.9	i	i	0.02	-29.3
COc1ccc(CNC[C@@H](CCCCN(C)Cc2ccc(OC)cc2)N2C[C@H](c3ccccc3)N(CCc3ccc(Cl)c(Cl)c3)C(=O)C2=O)cc1	?	40.0	+	i	?	-14.1
C=CCNC(=O)/C(C#N)=C/c1c(C)nn(-c2ccccc2)c1Cl	/	3.0	i	i	0.31	2.4
CCOC(=O)c1oc2ccc(Cl)cc2c1NC(C)=O	1.9	2.7	i	i	-0.99	4.2
CSc1nnc(Cn2c(=O)sc3ccccc32)n1CCc1ccccc1	/	3.6	i	i	-0.35	-22.9
CCOc1cc(CNc2ccc3c(c2)OCCO3)cc(Br)c1OCC	119.8*	13.2	i	i	-1.82	17.0
COC(=O)[C@H]1C[C@H]1[C@@H](NC(=O)c1ccc[nH]1)c1ccccc1	/	/	/	i	/	/
CCOC(=O)C1=C(N)n2c(s/c(=C\c3cccs3)c2=O)=C(C(=O)OCC)C1c1cccs1 (centres undefined)	99.2*	45.2*	i	i	-0.87	0.0
Cc1cc(C)n(-c2nc3ccccc3c(=O)n2OCC(=O)N(C)C)n1	2.8	1.9	i	i	0.62	-34.5
